Assay outcomes as filed in PubChem.
SIRT5 block = sirtuin-5 (human) deacylase inhibition | Q9NXA8 | Purified SirT5, succinyl-peptide AMC, trypsin-coupled fluorescence | inhibition, % at 15 µM | actives 1.1% (n = 330,000); in the data active = inhibition above about 15%
Target sequence (Q9NXA8 whole entry, looked up): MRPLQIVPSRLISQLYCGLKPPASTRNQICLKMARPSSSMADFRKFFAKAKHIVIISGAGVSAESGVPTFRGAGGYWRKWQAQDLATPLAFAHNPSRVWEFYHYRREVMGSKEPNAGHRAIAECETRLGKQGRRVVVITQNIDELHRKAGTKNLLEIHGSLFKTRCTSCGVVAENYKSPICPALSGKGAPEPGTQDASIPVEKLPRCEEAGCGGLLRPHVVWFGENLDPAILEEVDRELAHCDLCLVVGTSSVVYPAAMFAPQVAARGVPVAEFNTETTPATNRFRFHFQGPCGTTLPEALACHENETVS
rRNA inh HTS = inhibitors of bacterial rRNA selective over humanized ribosomes | E. coli WT GFP vs humanized-ribosome RFP mutants, fluorescence, 24 h; active compounds read low; DMSO median 0, no signal -100 | GFP signal change (wild-type ribosome), % (test concentration not listed) | actives 1.6% (n = 350,000);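 active = significant combined selectivity score with lowered wild-type GFP, culture density cut under 30%, mutant RFP and density less affected; inactive = any of these conditions unmet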
C2C12 statin = suppressors of simvastatin-induced myotoxicity in C2C12 myotubes; rescue of ATP level, % at 7.49 µM; ATP luminescence, 48 h; scaled: DMSO 0, geranylgeraniol control 100; actives 0.78% (n = 330,000);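 active = mean ATP rescue above about 67%, or every replicate alone reaching that limit, limit read from the data, passing the limit was not always enough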;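 note: myotubes were challenged with 10 µM simvastatin during compound exposure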
FN deposition inh = fibronectin deposition inhibition. inhibition, % at 12.6 µM. AH1F fibroblasts, Alexa488-fibronectin deposition fluorescence, overnight. actives 0.086% (n = 350,000);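 active = mean inhibition across replicates of 30% or more, regardless of how many single replicates reach that level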
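Material: AH1F fibroblasts assembling fluorescent fibronectin matrix; amount: 10000 AH1F cells/well; medium: DMEM, 2% serum; reagent: Alexa488-fibronectin, 24 nM final in well; dosing: single compound dose, delivered by pin transfer; incubation: 1 h adhesion, overnight exposure; detection: fluorescence after three HBSS washes, excitation 485 nm, emission 525 nm; measure: fibronectin deposition inhibition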
E-sel inducer = induces E-selectin expression in human endothelial cells; HUVEC E-selectin immunofluorescence imaging; normalized: neutral wells 0, TNF-alpha wells 100; activation, % at 7.58 µM; actives 0.37% (n = 260,000);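 active = mean E-selectin-positive cell signal at least 10% of the positive control, reached in at least 60% of replicates, without over 20% cell loss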
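Read-out basis: % PE-positive cells; Test system: HUVEC primary endothelial cells; Technique: immunofluorescence imaging; Dosing: single-point compound dose.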
FGF22 binding = FGF22 (human) thermal shift binding; AID 651658; recombinant FGF22 thermal shift, SYPRO orange fluorescence; percent of sucrose octasulfate shift, DMSO zero; Q9HCT0; activity (Tm shift, normalised), % at 9.99 µM; actives 1.5% (n = 340,000);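 active = mean Tm shift, scaled 0 neutral to 100 positive control, at about 1.3% or above, every replicate too, limit read from the data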
Target sequence (Q9HCT0 whole entry, looked up): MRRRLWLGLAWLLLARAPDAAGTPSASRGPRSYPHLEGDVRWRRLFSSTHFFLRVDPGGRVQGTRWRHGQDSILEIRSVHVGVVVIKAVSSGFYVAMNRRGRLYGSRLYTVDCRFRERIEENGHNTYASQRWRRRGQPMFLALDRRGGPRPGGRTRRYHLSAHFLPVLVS
Each line names hits and unclear results; the compound was inactive in the other large screens; ! = not active in a repeat. Shown are actives, neighbours in structure and some others; about 4% of the full set was active somewhere.

C[C@H]1CN([C@@H](C)CO)C(=O)c2cc(NC(=O)Cc3cn(C)c4ccccc34)ccc2O[C@@H]1CN(C)C(=O)NC1CCCCC1	none (no result: SIRT5 block, E-sel inducer)
Cc1nc(N2CCN(c3ccccc3)CC2)nc2c1C(=O)CC(c1ccccc1)C2 (stereo not given)	none (no result: SIRT5 block, rRNA inh HTS, E-sel inducer, FGF22 binding)
Cc1ccc(S(=O)(=O)N2[C@@H](c3cccc(Cl)c3)C(C(=O)O)=CC[C@H]2c2cccc(C)c2)cc1	rRNA inh HTS -23 (no result: SIRT5 block)
COc1ccc(NC(=O)Nc2cccc3c2O[C@@H](CN(C)S(C)(=O)=O)[C@H](C)CN([C@@H](C)CO)C3=O)cc1	none (no result: C2C12 statin, FN deposition inh)
C[C@@H]1CN([C@H](C)CO)C(=O)CCCn2cc(nn2)CO[C@H]1CN(C)S(=O)(=O)c1ccc(F)cc1	SIRT5 block 22.8!
CC(=O)Nc1cc2c(cc1Cl)Cc1cc(Cl)ccc1-2	FGF22 binding 43 (no result: SIRT5 block)
COc1cc(/C=N/NC(=O)c2cccnc2)ccc1OCC(=O)Nc1ccccc1Cl	FGF22 binding 43
O=S(=O)(Nc1cccc2cccnc12)c1ccc(S(=O)(=O)N2CCCC2)cc1	C2C12 statin 70 (no result: SIRT5 block, rRNA inh HTS, FN deposition inh, E-sel inducer, FGF22 binding)
C[C@@H]1CN([C@H](C)CO)S(=O)(=O)c2ccc(C#Cc3ccc(F)cc3)cc2O[C@@H]1CN(C)C(=O)c1ccccn1	none
CCOC(=O)c1[nH]c2ccc(OC)cc2c1NC(=O)OC	none (no result: SIRT5 block, rRNA inh HTS, FN deposition inh, E-sel inducer, FGF22 binding)
CN(C)CC(=O)Nc1ccc2c(c1)[C@@H]1C[C@H](CC(=O)NC3CCCC3)O[C@H](CO)[C@@H]1O2	none
CCNC(=O)C1(C)CCCN(C(=O)c2ccccc2Br)C1 (stereo not given)	FGF22 binding 43 (no result: SIRT5 block)
C[C@H](CO)N1C[C@H](C)[C@@H](CN(C)C(=O)C2CC2)Oc2cc(-c3ccc(F)cc3)ccc2S1(=O)=O	none (no result: SIRT5 block, FGF22 binding)
C[C@H]1CN([C@@H](C)CO)C(=O)c2cc(NC(=O)CCN3CCOCC3)ccc2O[C@@H]1CN(C)Cc1ccc(C(F)(F)F)cc1	none
O=C(NCc1ccc2c(c1)OCO2)[C@@H]1[C@@H](CO)[C@@H]2Cn3c(cccc3=O)[C@H]1N2Cc1ccncc1	none (no result: FN deposition inh)
COc1cc(-c2nc3cccc(C)n3c2NCC2CCCO2)ccc1O (stereo not given)	FGF22 binding 43.1 (no result: rRNA inh HTS, C2C12 statin)
CCOC(=O)c1nn(-c2cccc(Cl)c2)c(C)c1C(C)=O	C2C12 statin 123 (no result: SIRT5 block, rRNA inh HTS, E-sel inducer, FGF22 binding)
COc1cc(C(=O)N(CCc2ccccc2)C2=CC3CCC(C2)N3C)cc(OC)c1OC (stereo not given)	C2C12 statin 91.2 (no result: SIRT5 block, rRNA inh HTS, FN deposition inh, E-sel inducer, FGF22 binding)
CCCCCC1CC(CC(=O)Nc2ccc([N+](=O)[O-])cc2)C(=O)O1 (stereo not given)	none (no result: C2C12 statin, E-sel inducer)
Cc1ccc(Cl)cc1NC(=S)N(C)N	none (no result: E-sel inducer)
O=C(CCN1C(=O)/C(=C/c2ccc(Cl)cc2)SC1=S)Nc1cccc(C(=O)O)c1	none
O=C(CN1CCN(c2ncccn2)CC1)N(Cc1ccccc1)c1ccc(F)cc1	rRNA inh HTS -35 (no result: FN deposition inh, E-sel inducer)
CC(C)(C)C(=O)Nc1ccc(C(=O)NCc2cccnc2)cc1	C2C12 statin 114 (no result: SIRT5 block, rRNA inh HTS, FN deposition inh, E-sel inducer, FGF22 binding)
CCOCCCNc1nc2c([nH]1)c(=O)n(C)c(=O)n2C	none (no result: SIRT5 block, rRNA inh HTS, FN deposition inh, E-sel inducer, FGF22 binding)
COc1ccc(S(=O)(=O)N(C)C[C@H]2OCCCC[C@H](C)Oc3ccc(NS(=O)(=O)c4ccc(F)cc4)cc3C(=O)N([C@H](C)CO)C[C@@H]2C)cc1	SIRT5 block 18
CCOC(=O)C(C)n1nc(/C=C/c2ccccc2)ccc1=O (stereo not given)	C2C12 statin 117.9 (no result: SIRT5 block, rRNA inh HTS, FN deposition inh, E-sel inducer, FGF22 binding)
CCN(CC)c1ccc(/C=C(\C#N)C(N)=O)cc1	FGF22 binding 43.0 (no result: C2C12 statin)
CC(C)NC(=O)N(C)C[C@@H]1Oc2ccc(NC(=O)CCC(F)(F)F)cc2CC(=O)N([C@@H](C)CO)C[C@H]1C	E-sel inducer 113 (no result: FN deposition inh)
Cn1cnc(S(=O)(=O)N2C[C@H](O)COC[C@@H]3O[C@H](CC(=O)NCc4cc(F)cc(F)c4)CC[C@H]32)c1	none
CCCN1[C@@H]2c3ccc(-c4cccc(OC)c4)c(=O)n3C[C@@H]2[C@@H](CO)[C@@H]1C(=O)OC	SIRT5 block 16
